Among the data in ChEMBL document CHEMBL4513216, “Probing the Open Global Health Chemical Diversity Library for Multistage-Active Starting Points for Next-Generation Antimalarials” (ACS Infect Dis, 2020) are cytotoxicity values, retold here.

The data set can be described thus: Toxicity liver stage against HepG2, at 10uM. Type of data set: cell-based. The arrangement: test concentration 10 uM, cell line HepG2-A16-CD81EGFP. The following applies: human, HepG2-A16-CD81EGFP cells; read-out: INHIBITION
The method in brief:
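Uninfected HepG2-A16-CD81EGFP cells, 3 × 10^3 per well, 1536-well, plated on prespotted compound at 10 μM final, parasite-free screening media added to match infected plates; puromycin 10 μM positive, DMSO 0.5% negative; run in parallel with 48 h PbLuc assay at 37 °C, 5% CO2; viability by CellTiter-Glo luminescence, normalized to controls.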
Turning to `CN(C)C(CNC(=O)c1nc(N2CCOCC2)ncc1Cl)c1ccco1` (stereo unspecified), the cytotoxicity at 10 µM is 7.96%. The figure for `COc1ccc(Cl)cc1NCC(=O)NCCNc1cnccn1` is -11.4%; for `CCN(CC)CC[C@H]1CN(C(=O)NC2CCCCC2)CC[C@H]1CC(=O)O` it is 7.77%; for `CC(C)NC(=O)NC[C@H]1OC[C@@H](NCc2ccccc2O)[C@@H]1O` it is -1.69%. The figure for `O=C1CC2(CCN(C(=O)c3ccccn3)CC2)Oc2c(Cl)cc(Cl)cc21` is 1.73%; for `O=C(NCCCn1ccnc1)c1cccnc1OCC(F)(F)F` it is 6.58%; for `COc1ccccc1CN1CC(OC)CN(C(=O)CC(C)C)CC1=O` (stereo unspecified) it is -3.3%. The figure for `COc1cccc(OC)c1C(=O)N1CC(=O)N(C2CCC2)CC(O)C1` (stereo unspecified) is -5.59%. Turning to `COc1cc2nc(C)n(CC(=O)NCCO)c(=O)c2cc1OC`, the cytotoxicity at 10 µM is -8.12%.

Turning to `CN(C)C(CNc1c(NCc2ccco2)c(=O)c1=O)c1ccccc1` (stereo unspecified), the cytotoxicity at 10 µM came to 5.16%.

As for `CC(C)NC(=O)N1CCC2(CC1)COc1ccccc1S(=O)(=O)N(C)C2`, the cytotoxicity at 10 µM is 7.02%.

With `O=C1CCCN1Cc1ncn2c1CN(C(=O)Cc1ccccc1)CCC2`, the cytotoxicity at 10 µM is 6.49%. In the case of `Cc1nnn2c1COCC(CNC(=O)c1cnoc1C)C2` (stereo unspecified) it was -2.69%; in that of `Cc1cccc(CN2C[C@@H]3CN(C(=O)c4ccnnc4)C[C@@H]3C2=O)c1`, -6.89%; in that of `CCOC(=O)N1CCN(C(=O)c2snnc2-c2ccc(OC)cc2)CC1`, 3.56%. On to `O=C(CSC1CCc2ccccc2NC1=O)NCCc1ccc(O)cc1` (stereo unspecified), for which the cytotoxicity at 10 µM is -4.25%.

For `CCn1nccc1CNC(=O)C(C)n1cc2c(n1)c(C)nn2C` (stereo unspecified), the cytotoxicity at 10 µM is 5.32%. The figure for `Cc1ccc(-c2noc(C3CCN3C(=O)c3ccc(=O)[nH]n3)n2)s1` (stereo unspecified) is 7.53%; for `CC(=O)N1CCC(Cc2nccnc2-c2ccnn2C)CC1` it is -7.3%; for `CCNC(=O)Nc1ncc(-c2cccnc2)s1` it is 14.6%. Turning to `Cc1cnn(CCNCc2nccn2CC(F)(F)F)c1`, the cytotoxicity at 10 µM is 6.51%.

Turning to `CC(C(=O)N1CCCC1)S(=O)(=O)Cc1noc(C(C)(C)C)n1` (stereo unspecified), the cytotoxicity at 10 µM was -1.1%.

For `COC(=O)c1cccc(CNC(=O)CCC(F)(F)F)c1`, the cytotoxicity at 10 µM was 11.6%. As for `CCn1cnnc1CNC(=O)N(C)Cc1c(F)cccc1Cl`, the cytotoxicity at 10 µM is -5.56%.

For the compound `NC(=O)NC(=O)C(c1ccccc1)N1CCN(Cc2ccsc2)CC1` (stereo unspecified), the cytotoxicity at 10 µM stood at 1.94%. For the compound `O=C1CCCN1Cc1ccc(C(=O)N2CCCC2c2cccs2)cc1` (stereo unspecified), the cytotoxicity at 10 µM was found to be 3.78%. Consider `CC(C)NC(=O)CN1CCC2(CC1)OCCO2`, for which the cytotoxicity at 10 µM is -8.67%. In the case of `CC(CNC(=O)N1CCN(Cc2ccon2)CC1)N(C)C1CC1` (stereo unspecified) it was -6.74%; in that of `CCCNC(=O)CCNC(=O)c1ccccc1N1CCOCC1`, 0.321%; in that of `Cc1noc(C)c1CNC(=O)N1CCC(OCC2CC2)CC1`, -11%. In the case of `c1ccc2c(N3CCOC(Cn4cccn4)C3)ncnc2c1` (stereo unspecified) it was -1.04%; in that of `Cc1cc(F)ccc1-n1cc(O)c(C(=O)NCC2(O)CCC2)n1`, 0.477%; in that of `N#Cc1ccc(NCCC2CCN(CC(F)(F)F)CC2)nc1`, 5.92%. In the case of `O=C(c1ccncc1)N1CCN(C(=O)c2coc3ccccc23)CC1` it was 4.27%; in that of `CC1(C(=O)NCCN2CCCCC2)CCCN1C(=O)c1ccccc1` (stereo unspecified), -6.44%; in that of `CC(C)(C(=O)O)S(=O)(=O)c1ccc(Br)cc1`, 4.67%. `CN(Cc1ccncc1)C(CO)c1cccc(Br)c1` (stereo unspecified): the cytotoxicity at 10 µM is 15.4%.

Regarding `COCc1nn(Cc2ccc(Br)s2)c(=O)o1`, the cytotoxicity at 10 µM turned out to be 1.99%. For `CCOCc1ccc(NC(=O)NC2CCCn3nc(CC)nc32)cc1` (stereo unspecified), the cytotoxicity at 10 µM is -7.68%. In the case of `Cc1nc(C(C)(C)NC(=O)Nc2ccccc2)no1` it was -1.48%; in that of `Cc1cc(N2CCN(CC(=O)N(C)C)CC2)nc(-c2ccncc2)n1`, -3.96%. Take `Fc1cnc(N2CCC3(CCCN(c4nncs4)C3)C2)nc1` (stereo unspecified): the cytotoxicity at 10 µM was 2.15%.

As to `CN(C)C(=O)[C@H]1C[C@@H]2CCN(Cc3ccncc3)C[C@H]2O1`, the cytotoxicity at 10 µM was 0.866%. Take `O=C(c1cn2ccsc2n1)N1CCN(CC2CC2)[C@@H]2CS(=O)(=O)C[C@@H]21`: the cytotoxicity at 10 µM was -2.82%. Turning to `CN1CCN(Cc2ccccc2Oc2cncc(C(N)=O)n2)CC1`, the cytotoxicity at 10 µM is -4.89%. The figure for `CCCc1cnc(C)nc1NC(C)Cc1cnccn1` (stereo unspecified) is -7.96%; for `CCC(C(=O)N1CCS(=O)(=O)CC1)n1cccn1` (stereo unspecified) it is 1.28%.

Turning to `Cc1ccc(-c2cnnc(NCC3(N4CCOCC4)CCCC3)n2)o1`, the cytotoxicity at 10 µM was -6.79%.

In the case of `Cc1ccccc1-n1cc(CNC(=O)CC2C(=O)NCCN2C)cn1` (stereo unspecified), the cytotoxicity at 10 µM is 2.4%. Regarding `COc1ccc(C(=O)N2CC[C@@H](N3CCC(O)CC3)[C@H](O)C2)cc1C`, the cytotoxicity at 10 µM is -8.1%.

Turning to `N[C@@H]1c2ccccc2C2(CCN(C(=O)c3ccc(=O)[nH]c3)CC2)[C@H]1O`, the cytotoxicity at 10 µM is 3.27%. The figure for `CN(CC1CCCCO1)c1ncnc2cc(F)ccc12` (stereo unspecified) is -2.15%; for `O=C(CCN1CCCC(CO)(CC2CC2)C1)NCc1cccc(Cl)c1` (stereo unspecified) it is -1.07%; for `O=C(Cc1ccc(F)cc1Cl)N[C@@H]1CCNC[C@H]1O` it is -0.918%. For the compound `COC(=O)c1ccc(NC(=O)CNCc2ccco2)cc1`, the cytotoxicity at 10 µM was -12%. For `Cc1ccc(CN2CCC(Cc3nnc(CO)n3C)CC2)cc1C`, the cytotoxicity at 10 µM turned out to be 5.19%. In the case of `COc1ccc(F)c(CN2CCCC(O)(CNC3CCCCC3)C2=O)c1` (stereo unspecified) it was 8.28%; in that of `COc1cccn(Cc2nnc(-c3cccc(F)c3)o2)c1=O`, 2%; in that of `FC(F)(F)C1CN(Cc2cccc(-c3ccccn3)c2)CCO1` (stereo unspecified), -7.73%. Regarding `Cc1[nH]c(=O)[nH]c(=O)c1CN1CCCC(CCc2ccc(F)c(F)c2)C1` (stereo unspecified), the cytotoxicity at 10 µM turned out to be 1.4%. The figure for `CN(CCCc1nccn1C)C(=O)C1CCN(C(=O)C2CCC2)CC1` is -7.12%; for `C=C(C)COc1ccccc1C(=O)N(C)C(C)c1c(C)n[nH]c1C` (stereo unspecified) it is 3.23%. Consider `Cc1nc2c(c(=O)n1C)CCN(C(=O)CCc1ccccn1)CC2`, for which the cytotoxicity at 10 µM turned out to be 14%. The figure for `COC(=O)c1ccc2ccn(CC3CCNC3)c(=O)c2c1` (stereo unspecified) is -28%. Consider `CC(NC(=O)NCc1cccc(F)c1)(C(=O)O)c1ccco1` (stereo unspecified), for which the cytotoxicity at 10 µM is -3.33%. The figure for `COc1c(CNCc2ccc3c(c2)OCO3)c(C(C)C)nn1C` is 0.745%. Take `CC(C)c1nn(C)c(N2CCOCC2)c1CNC(C)c1ccco1` (stereo unspecified): the cytotoxicity at 10 µM is -5.93%. The figure for `Cc1cc(C(=O)N2CCCC2c2noc(C(C)C)n2)c(C)o1` (stereo unspecified) is -3.54%. As for `COc1ccccc1CC(=O)N1CCCC(CNS(C)(=O)=O)C1` (stereo unspecified), the cytotoxicity at 10 µM is 0.691%. In the case of `Cc1cc(C(=O)NCc2ccnc(N3CCOCC3)c2)c(C)s1` it was -0.426%. In the case of `Cc1nc(CN2CCN(C(C)c3nc(C4CC4)no3)CC2)oc1C` (stereo unspecified) it was -5.95%; in that of `Cc1cc(C)n(CC2CCCCN2C(=O)CCc2ccncc2)n1` (stereo unspecified), 2.1%. With `Fc1ccc(-c2nc(CN3CCCC3Cn3cncn3)co2)cc1` (stereo unspecified), the cytotoxicity at 10 µM was -8.28%.

For the compound `CCOCC(O)CN1CCN(C(=O)c2ccc(N(C)C)nn2)CC1` (stereo unspecified), the cytotoxicity at 10 µM is -13.1%. Regarding `O=C(NCCN1CCCCCC1)c1n[nH]c(=O)c2ccccc12`, the cytotoxicity at 10 µM is -9.86%. The figure for `CCc1nc(CN(C)C2CCN(CC(F)(F)F)C2)no1` (stereo unspecified) is -16.8%. In the case of `Cc1ccc(NC2CCN(C(=O)COc3cccc(F)c3)CC2)nn1` it was 3.11%. The figure for `COCCOc1ccccc1C(=O)NCCN(C)C(C)C` is 0.449%; for `COc1cccc(CCC(=O)N2CCCC(c3nncn3C)C2)c1` (stereo unspecified) it is -20.1%. Regarding `CC(Cn1cccn1)NC(=O)N1CCN(Cc2ccsc2)CC1` (stereo unspecified), the cytotoxicity at 10 µM was -11.6%. In the case of `CCc1nc(C)c(C(=O)NCCNc2cnccn2)s1`, the cytotoxicity at 10 µM is -4.64%. In the case of `Cn1cc(CN2CCCN(C(=O)c3ccc4c(c3)COC4)CC2)cn1` it was -4.27%; in that of `O=C(CCc1ccc(Cl)s1)N1CCCC(n2cncn2)C1` (stereo unspecified), -7.7%; in that of `O=C(Cc1ccc(F)cc1)N1CCN(CC(O)C2CC2)CC1` (stereo unspecified), -15.2%. Consider `Cn1cncc1CN1CCC2(CC1)COCCN(S(C)(=O)=O)C2`, for which the cytotoxicity at 10 µM was determined as 4.73%. For `COCCNC(=O)[C@@H]1C[C@@H]2CCN(c3ncccn3)C[C@H]2O1`, the cytotoxicity at 10 µM is -2.48%. In the case of `COCCNC(=O)C(C)N1CCN(C)CC1` (stereo unspecified) it was -1.21%; in that of `Cn1ncc2c1CCCC2NCc1cccc(F)c1` (stereo unspecified), -15.6%; in that of `O=C(c1ccsc1)N1C[C@H]2CN(Cc3cccnc3)C(=O)[C@H]2C1`, -5.15%. Turning to `Fc1cnc(N2CCCn3cnc(COc4cccnc4)c3C2)nc1`, the cytotoxicity at 10 µM was 1.42%. Consider `COc1ccc(CN2CC[C@H]3[C@H](CO[C@H]3CNC(=O)N(C)C)C2)cc1`, for which the cytotoxicity at 10 µM came to 6.96%. In the case of `CN(C)C(=O)COCc1cncc2c1CCN(C1CCOCC1)C2` it was 9.66%; in that of `CC(C)n1cnc2c1C(C(=O)N(C)C)N(Cc1ccccc1)CC2` (stereo unspecified), -2.56%. In the case of `CN(Cc1cccnc1)[C@@H]1CN(CC2CC2)[C@@H]2CCCO[C@H]12`, the cytotoxicity at 10 µM is -1.48%.

Consider `CC(=O)N1C[C@H]2CC[C@@H](C1)N(Cc1ccc(Cn3cccn3)cc1)C2`, for which the cytotoxicity at 10 µM came out at 0.0531%. In the case of `Nc1cc(C(=O)N2C[C@@H]3CC[C@H]2CN(Cc2cccnc2)C3)ccn1` it was 0.624%.
